Measured values taken from ChEMBL document CHEMBL3627626, “6-Substituted Pyrrolo[2,3-d]pyrimidine Thienoyl Regioisomers as Targeted Antifolates for Folate Receptor α and the Proton-Coupled Folate Transporter in Human Tumors” (J Med Chem, 2015).
The source made the active and inactive calls. The rule behind the calls is not given here.

Key:
[1] = system: R2; assay: Cytotoxicity against Chinese hamster R2 cells transfected with empty PCDNA3 assessed as cell growth inhibition after 96 hrs by CellTiter-Blue assay; format: cell-based, Cricetulus griseus
[2] = system: D4; assay: Selectivity ratio of IC50 for human RFC expressed in Chinese hamster PC43-10 cells assessed as cell growth inhibition to IC50 for human FRbeta expressed in Chinese hamster D4 cells assessed as cell growth inhibition; format: cell-based
[3] = biological target: T1, Proton-coupled folate transporter (Homo sapiens) (UniProt Q96NT5); assay: Binding affinity to human PCFT expressed in Chinese hamster R2/PCFT4 cells assessed as cell growth inhibition after 96 hrs by CellTiter-Blue assay in presence of 200 nM folic acid; format: cell-based
T1 sequence (whole entry): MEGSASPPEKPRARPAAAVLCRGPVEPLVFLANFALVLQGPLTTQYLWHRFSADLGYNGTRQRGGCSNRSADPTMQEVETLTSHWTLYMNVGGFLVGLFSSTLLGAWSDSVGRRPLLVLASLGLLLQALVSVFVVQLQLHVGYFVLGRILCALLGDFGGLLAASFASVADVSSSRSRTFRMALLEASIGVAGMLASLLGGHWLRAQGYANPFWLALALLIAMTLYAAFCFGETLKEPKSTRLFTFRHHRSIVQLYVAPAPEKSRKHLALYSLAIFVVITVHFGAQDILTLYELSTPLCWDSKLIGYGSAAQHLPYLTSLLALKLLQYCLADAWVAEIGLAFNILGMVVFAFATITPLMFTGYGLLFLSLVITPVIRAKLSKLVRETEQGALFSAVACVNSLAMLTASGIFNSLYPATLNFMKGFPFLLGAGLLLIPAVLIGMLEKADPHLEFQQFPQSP
Procedure, shortened: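 Human-PCFT-transfected R2 CHO cells, precultured with G418, were plated at ~2500–5000 cells/well across a range of drug concentrations. Medium was folate-free RPMI 1640 (pH 7.2) with 25 nM LCV and 10% dialyzed FBS. Parallel wells received 200 nM folic acid. Incubated up to 96 h, then read with CellTiter Blue fluorescence (ex 560/em 590 nm).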

[4] = system: KB; assay: Antiproliferative activity against human KB cells expressing FRalpha/PCFT/RFC assessed as cell growth inhibition after 96 hrs by CellTiter-Blue assay in presence of 200 nM folic acid; format: functional, cell-based
[5] = biological target: Folate receptor alpha (Homo sapiens) (UniProt P15328); assay: Displacement of [3H]-folic acid from human FRalpha expressed in Chinese hamster RT16 cells after 15 mins relative to folic acid; format: cell-based
Procedure, shortened: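 Competitive binding to surface folate receptor on RT16 (FRα) or D4 (FRβ) CHO cells. Cells were acid-washed (pH 3.5) to strip bound folate, then incubated in HEPES-buffered saline pH 7.4 with 50 nM [3H]folic acid plus unlabeled ligand (0–1000 nM) for 15 min at 0 °C. Bound label was normalised to protein. Affinity is the inverse molar ratio for 50% displacement, with folic acid set to 1. Mean of 4–10 experiments ±SE.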

[6] = biological target: Folate receptor beta (Homo sapiens) (UniProt P14207); assay: Binding affinity to human FRbeta expressed in Chinese hamster D4 cells assessed as intracellular drug level at 50 nM at 37 degC after 1 hr; format: cell-based
Procedure, shortened: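 D4 CHO cells (human FRβ) were acid-washed at pH 3.5, then given 50 nM [3H]drug in HBSS pH 7.4 at 37 °C for 60 min. A second acid wash removed surface-bound label to give the intracellular fraction. Cells were solubilised in NaOH, and values expressed as pmol/mg protein. Mean ±SEM of three experiments.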

[7] = system: R2; assay: Cellular uptake in PCFT-null Chinese hamster R2 cells at 0.5 uM at 37 degC at pH 5.5 measured over 2 mins; format: ADME, cell-based, Cricetulus griseus; settings: r2, pH 5.5, 2 min
Procedure, shortened: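 R2/PCFT4 or PCFT-null R2 CHO cells were grown in suspension from spinner flasks. Uptake of 0.5 μM [3H]drug measured over 2 min at 37 °C in MES-buffered saline pH 5.5, with or without 10 μM unlabeled competitor. Uptake was quenched with ice-cold DPBS and cells solubilised in NaOH. Results are pmol/mg protein, mean ±SEM of three experiments.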

[8] = biological target: T1, Proton-coupled folate transporter (Homo sapiens); assay: Binding affinity to human PCFT expressed in Chinese hamster R2/PCFT4 cells assessed as intracellular drug transport rate at 37 degC at pH 5.5 measured over 2 mins by Lineweaver-Burk plot analysis; format: cell-based
Procedure, shortened: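 R2/PCFT4 CHO cells were grown as monolayers, transferred to spinner flasks, and used as suspensions (5–10 × 10⁷ cells). Uptake was quenched with ice-cold DPBS and cells were NaOH-solubilized. Results are pmol/mg protein; Kt and Vmax come from Lineweaver–Burke plots.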

Folate receptor beta (Homo sapiens), sequence (P14207 17-230 limits assumed): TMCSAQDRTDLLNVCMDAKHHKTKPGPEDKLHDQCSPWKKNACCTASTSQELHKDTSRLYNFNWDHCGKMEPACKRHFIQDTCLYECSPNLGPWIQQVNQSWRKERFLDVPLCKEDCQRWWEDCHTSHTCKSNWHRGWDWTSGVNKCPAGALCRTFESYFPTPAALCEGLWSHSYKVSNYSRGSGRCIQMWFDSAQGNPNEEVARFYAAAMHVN
Folate receptor alpha (Homo sapiens), sequence (P15328 25-234 limits assumed): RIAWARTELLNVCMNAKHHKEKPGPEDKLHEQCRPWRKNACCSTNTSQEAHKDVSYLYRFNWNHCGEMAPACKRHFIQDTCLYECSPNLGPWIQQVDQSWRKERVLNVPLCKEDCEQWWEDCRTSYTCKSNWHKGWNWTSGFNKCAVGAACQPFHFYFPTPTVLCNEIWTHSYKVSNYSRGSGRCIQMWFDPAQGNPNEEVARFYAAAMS

Nc1nc2[nH]c(CCCc3cc(C(=O)N[C@@H](CCC(=O)O)C(=O)O)cs3)cc2c(=O)[nH]1
IC50 [1]: > 1 µM | Ratio IC50 [2]: 1890 | Activity [3]: Active | IC50 [4]: 0.105 µM | Activity [5]: 60% | Activity [6]: 3.35 pmol/mg | Drug uptake [7]: Not Active | K [8]: 0.22 µM
